≈ marks a conversion by molar mass, not a printed value. Calls of active or inactive are those of the source. No cut-off for these calls is given here.
Assays:
Type in all cases: functional
Bacillus subtilis [1] = experiment: Antimicrobial activity against Bacillus subtilis IFO 3007 at 200 ug/8 mm disk after 24 hrs by agar disk diffusion method
Method in brief: (§1)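 Agar disc diffusion on Mueller-Hinton agar: 8 mm filter paper discs moistened with compound in DMSO (200 per disc) placed on plates pre-inoculated with each organism; incubated at 37 °C; growth inhibition zone diameter read after 24 h for bacteria, 48 h for C. albicans.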

Pseudomonas aeruginosa [2] = experiment: Antimicrobial activity against Pseudomonas aeruginosa IFO 3448 at 200 ug/8 mm disk after 24 hrs by agar disk diffusion method; method in brief: as §1
Escherichia coli [3] = experiment: Antimicrobial activity against Escherichia coli IFO 3301 at 200 ug/8 mm disk after 24 hrs by agar disk diffusion method; method in brief: as §1
Candida albicans = experiment: Antimicrobial activity against Candida albicans IFO 0583 at 200 ug/8 mm disk after 48 hrs by agar disk diffusion method; method in brief: as §1
Bacillus subtilis [4] = experiment: Antimicrobial activity against Bacillus subtilis IFO 3007 after 24 hrs; conditions: IFO 3007, 24 h
Method in brief: (§2)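 MIC by two-fold serial dilution in wells inoculated with 10^6 CFU/mL of each organism; incubated at 36 °C for 24 h (bacteria); MIC taken as lowest concentration giving no visible growth by unaided eye.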

Micrococcus luteus = experiment: Antimicrobial activity against Micrococcus luteus IFO 3232 at 200 ug/8 mm disk after 24 hrs by agar disk diffusion method; method in brief: as §1
Staphylococcus aureus = experiment: Antimicrobial activity against Staphylococcus aureus IFO 3060 at 200 ug/8 mm disk after 24 hrs by agar disk diffusion method; method in brief: as §1
Rattus norvegicus [5] = experiment: Antiinflammatory activity in Sprague-Dawley rat assessed as inhibition of carrageenan-induced paw edema at 40 mg/kg, ip administered 1 hrs before carrageenan challenge relative to untreated control; conditions: route intraperitoneal
Rattus norvegicus [6] = experiment: Antiinflammatory activity in Sprague-Dawley rat assessed as inhibition of carrageenan-induced paw edema at 20 mg/kg, ip administered 1 hrs before carrageenan challenge relative to untreated control; conditions: route intraperitoneal
Escherichia coli [7] = experiment: Antimicrobial activity against Escherichia coli IFO 3301 after 24 hrs; conditions: IFO 3301, 24 h; method in brief: as §2
Pseudomonas aeruginosa [8] = experiment: Antimicrobial activity against Pseudomonas aeruginosa IFO 3448 after 24 hrs; conditions: IFO 3448, 24 h; method in brief: as §2
Rattus norvegicus [9] = experiment: Antiinflammatory activity in Sprague-Dawley rat assessed as inhibition of carrageenan-induced paw edema at 5 mg/kg, ip administered 1 hrs before carrageenan challenge relative to untreated control; conditions: route intraperitoneal

Fc1ccc(NC(=S)Nc2nnc(C34CC5CC(CC(C5)C3)C4)s2)cc1
GI (Bacillus subtilis [1]): 19 mm
growth inhibition (GI) (Pseudomonas aeruginosa [2]): inactive
growth inhibition (GI) (Escherichia coli [3]): inactive
growth inhibition (GI) (Candida albicans): inactive
MIC (Bacillus subtilis [4]): 4 µg/mL (≈ 10.3 µM)
GI (Micrococcus luteus): 11 mm
GI (Staphylococcus aureus): 14 mm

S=c1sc(C23CC4CC(CC(C4)C2)C3)nn1CN1CCN(c2ccccc2)CC1
GI (Bacillus subtilis [1]): 14 mm
growth inhibition (GI) (Pseudomonas aeruginosa [2]): inactive
growth inhibition (GI) (Escherichia coli [3]): inactive
growth inhibition (GI) (Candida albicans): inactive
growth inhibition (GI) (Micrococcus luteus): inactive
growth inhibition (GI) (Staphylococcus aureus): inactive

CC(C(=O)O)n1nc(C23CC4CC(CC(C4)C2)C3)sc1=S (racemic)
GI (Bacillus subtilis [1]): 20 mm
growth inhibition (GI) (Pseudomonas aeruginosa [2]): inactive
growth inhibition (GI) (Escherichia coli [3]): inactive
inhibition in vivo at 40 mg/kg (Rattus norvegicus [5]): 65.2%
inhibition in vivo at 20 mg/kg (Rattus norvegicus [6]): 50.6%
growth inhibition (GI) (Candida albicans): inactive
MIC (Bacillus subtilis [4]): 4 µg/mL (≈ 12.3 µM)
GI (Micrococcus luteus): 13 mm
GI (Staphylococcus aureus): 18 mm

S=c1[nH]nc(C23CC4CC(CC(C4)C2)C3)s1
GI (Bacillus subtilis [1]): 13 mm
GI (Pseudomonas aeruginosa [2]): 20 mm
GI (Escherichia coli [3]): 27 mm
MIC (Escherichia coli [7]): 0.5 µg/mL (≈ 1.98 µM)
growth inhibition (GI) (Candida albicans): inactive
growth inhibition (GI) (Micrococcus luteus): inactive
MIC (Pseudomonas aeruginosa [8]): 2 µg/mL (≈ 7.92 µM)
GI (Staphylococcus aureus): 13 mm

O=C(O)CCn1nc(C23CC4CC(CC(C4)C2)C3)sc1=S
GI (Bacillus subtilis [1]): 13 mm
growth inhibition (GI) (Pseudomonas aeruginosa [2]): inactive
growth inhibition (GI) (Escherichia coli [3]): inactive
inhibition in vivo at 40 mg/kg (Rattus norvegicus [5]): 36.8%
inhibition in vivo at 20 mg/kg (Rattus norvegicus [6]): 7.47%
GI (Candida albicans): 11 mm
growth inhibition (GI) (Micrococcus luteus): inactive
GI (Staphylococcus aureus): 11 mm

O=c1[nH]nc(C23CC4CC(CC(C4)C2)C3)s1
growth inhibition (GI) (Bacillus subtilis [1]): inactive
growth inhibition (GI) (Pseudomonas aeruginosa [2]): inactive
growth inhibition (GI) (Escherichia coli [3]): inactive
growth inhibition (GI) (Candida albicans): inactive
growth inhibition (GI) (Micrococcus luteus): inactive
growth inhibition (GI) (Staphylococcus aureus): inactive

CN1CCN(Cn2nc(C34CC5CC(CC(C5)C3)C4)sc2=S)CC1
GI (Bacillus subtilis [1]): 14 mm
growth inhibition (GI) (Pseudomonas aeruginosa [2]): inactive
growth inhibition (GI) (Escherichia coli [3]): inactive
growth inhibition (GI) (Candida albicans): inactive
GI (Micrococcus luteus): 14 mm
GI (Staphylococcus aureus): 13 mm

Fc1ccc(Cn2nc(C34CC5CC(CC(C5)C3)C4)sc2=S)cc1
growth inhibition (GI) (Bacillus subtilis [1]): inactive
growth inhibition (GI) (Pseudomonas aeruginosa [2]): inactive
growth inhibition (GI) (Escherichia coli [3]): inactive
GI (Candida albicans): 14 mm
growth inhibition (GI) (Micrococcus luteus): inactive
growth inhibition (GI) (Staphylococcus aureus): inactive

COc1ccc2c(c1)c(CC(=O)O)c(C)n2C(=O)c1ccc(Cl)cc1 [INDOMETHACIN]
inhibition in vivo at 5 mg/kg (Rattus norvegicus [9]): 52.8%

S=c1sc(C23CC4CC(CC(C4)C2)C3)nn1Cc1ccccc1
growth inhibition (GI) (Bacillus subtilis [1]): inactive
growth inhibition (GI) (Pseudomonas aeruginosa [2]): inactive
growth inhibition (GI) (Escherichia coli [3]): inactive
inhibition in vivo at 40 mg/kg (Rattus norvegicus [5]): 0.92%
inhibition in vivo at 20 mg/kg (Rattus norvegicus [6]): 1.12%
growth inhibition (GI) (Candida albicans): inactive
growth inhibition (GI) (Micrococcus luteus): inactive
growth inhibition (GI) (Staphylococcus aureus): inactive

Source: ChEMBL document CHEMBL1275285, “Synthesis, antimicrobial and anti-inflammatory activities of novel 5-(1-adamantyl)-1,3,4-thiadiazole derivatives” (2010)
